Assay results taken from ChEMBL document CHEMBL4382201 (J Med Chem, 2018).
Converted amounts (≈) assume the structure as drawn. The source made the active and inactive calls. No cut-off for these calls is given here.

Key:
dsDNA [1] = assay: Induction of DNA-interstanded-cross-link formation in [32P]-labeled 49-mer duplex DNA (unknown origin) at 1 mM in absence of H2O2 after 16 hrs by PAGE relative to control; type: functional
Summary of the method: (§1)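 A 32P-labelled 49-mer, annealed with 1.5 equiv complement (65 °C for 3 min in 10 mM potassium phosphate pH 7, 100 mM NaCl, then slow cooling), was used at 1.0 µM before final dilution. Duplex was mixed with compound (final 1 mM), NaCl and potassium phosphate pH 8, with or without H2O2. Incubation 16 h at room temperature, formamide quench, then 20% denaturing PAGE.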

[2] = tested on: Panel NCI-60 (60 carcinoma cell lines); assay: Growth inhibition of human NCI60 cells at 10 uM after 48 hrs by SRB assay relative to control; type: functional, cell-based
Summary of the method: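 NCI-60 one-dose screen: cells exposed to 10 µM for 48 h at 37 °C, 5% CO2, 100% humidity. Percent growth is given relative to the no-drug control and the time-zero cell count.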

MDA-MB-468 [3] = assay: Growth inhibition of human MDA-MB-468 cells after 48 hrs by […]; type: functional, cell-based; conditions: MDA-MB-468, 48 h
[4] = Drug level in DMSO-d6/PBS buffer treated with (3-(((2-Amino-3-methoxy-3-oxopropyl)thio)methyl)-4-(bis(2-chloroethyl)amino)phenyl)boronic Acid assessed as compound formation after 10 days in presence of GSH by IT-TOF mass analysis; type: physicochemical; conditions: 240 h
[5] = Chemical stability of the compound in 100 mM pH 6 PBS buffer assessed as compound remaining at 10 mM at room temperature after 4 days; type: physicochemical; conditions: read-out: Stability
Summary of the method: (§2)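 Compound at 10 mM in 100 mM PBS (pH 6.0 or 7.4, prepared in D2O), diluted 9:1 with DMSO-d6. Kept at room temperature for 3-10 days. The fraction of intact compound was followed by NMR.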

IGROV-1 = assay: Growth inhibition of human IGROV1 cells after 48 hrs by SRB assay; type: functional; conditions: IGROV-1, 48 h
Summary of the method: (§3)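 NCI-60 five-dose screen at 100 µM, 10 µM, 1 µM, 100 nM and 10 nM. Incubation 48 h at 37 °C, 5% CO2, 100% humidity. Growth was expressed relative to the no-drug control and to the time-zero cell number, and GI50 was derived from these values.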

[6] = Chemical stability of the compound in 100 mM pH 7.4 PBS buffer assessed as compound remaining at 10 mM at room temperature after 2 days; type: physicochemical; conditions: read-out: Stability; summary of the method: as §2
MDA-MB-468 [7] = assay: Antitumor activity against human MDA-MB-468 cells xenografted in nude CD1 mouse assessed as tumor size of initial size at 1.5 mg/kg/day, ip measured after 7 weeks (reference value: 278 to 657%); type: functional
Summary of the method: (§4)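 Female athymic nude mice (35 days, 20-22 g) received 2 million MDA-MB-468 cells s.c. in the flank, suspended in 1:1 matrigel/DMEM. Mice with palpable tumours were given 1.5 mg/kg i.p. or vehicle, 11 mice per group. Tumour size was measured by caliper every 7 days and body weight was recorded regularly.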

MDA-MB-468 [8] = assay: Growth inhibition of human MDA-MB-468 cells after 48 hrs by SRB assay; type: functional; conditions: MDA-MB-468, 48 h; summary of the method: as §3
[9] = Chemical stability of the compound in 100 mM pH 7 PBS buffer assessed as compound remaining at 10 mM at room temperature after 4 days; type: physicochemical; conditions: read-out: Stability; summary of the method: as §2
SNB-75 = assay: Growth inhibition of human SNB75 cells after 48 hrs by SRB assay; type: functional; conditions: SNB-75, 48 h; summary of the method: as §3
dsDNA [10] = assay: Induction of DNA-interstanded-cross-link formation in [32P]-labeled 49-mer duplex DNA (unknown origin) at 1 mM in presence of H2O2 after 16 hrs by PAGE relative to control; type: functional; summary of the method: as §1
DNA [11] = assay: Induction of DNA cross-linking activity in human CLL-derived lymphocytes assessed as increase in gammaH2AX formation at 10 uM after 24 hrs by flow cytometry; type: functional, cell-based
Summary of the method: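 Primary CLL lymphocytes from 3 patients were treated for 24 h at 10 µM or 1 µM, depending on compound. H2AX phosphorylation (% γH2AX) was measured by flow cytometry.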

[12] = Solubility of the compound in 50% DMSO/PBS buffer at 10 mM pH 6 after 3 to 10 days by NMR analysis; type: physicochemical; conditions: pH 6, 10000 µM
HOP-92 = assay: Growth inhibition of human HOP92 cells after 48 hrs by SRB assay; type: functional; conditions: HOP-92, 48 h; summary of the method: as §3
SK-OV-3 = assay: Growth inhibition of human SKOV3 cells after 48 hrs by SRB assay; type: functional; conditions: SK-OV-3, 48 h; summary of the method: as §3
K562 = assay: Growth inhibition of human K562 cells after 48 hrs by SRB assay; type: functional; conditions: K562, 48 h; summary of the method: as §3
MCF7 = assay: Growth inhibition of human MCF7 cells after 48 hrs by SRB assay; type: functional; conditions: MCF7, 48 h; summary of the method: as §3
[13] = Drug metabolism in DMSO-d6/PBS buffer assessed as (S)-3-((2-amino-3-methoxy-3-oxopropylthio)methyl)-4-((2-chloroethyl)(2-hydroxyethyl)amino)phenylboronic acid formation after 10 days in presence of GSH by IT-TOF mass analysis
Lymphocyte [14] = assay: Induction of apoptosis in human CLL-derived lymphocytes up to 30000 nM after 24 hrs by Annexin V-FITC/propidium iodide-staining based flow cytometry; type: functional, cell-based
Summary of the method: (§5)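 Patient CLL lymphocytes isolated on Ficoll-Hypaque and held in RPMI 1640 with 10% autologous plasma at 1×10^7 cells/mL, fresh cells only. Cells were exposed to a concentration series for 24 h alongside time-matched untreated controls. Apoptosis was measured by annexin V-FITC/PI flow cytometry, at least 10,000 events per sample; each patient was analysed separately.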

[15] = Toxicity in CD1 mouse at 1.5 mg/kg/day, ip for 5 days per week measured after 3 months; type: organism-based; conditions: in vivo, 120 h
Summary of the method: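 Mice were dosed i.p. at 1.5 mg/kg per day, 5 days per week, over three months and observed for toxicity.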

Lymphocyte [16] = assay: Induction of apoptosis in human lymphocytes at 10 uM after 24 hrs by Annexin V-FITC/propidium iodide-staining based flow cytometry; type: cell-based
Summary of the method: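 Normal PBMCs from 3 donors were isolated on Ficoll and treated at 10 µM. Apoptosis was measured by annexin V-FITC/PI flow cytometry against time-matched untreated controls.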

[17] = Drug metabolism in DMSO-d6/PBS buffer assessed as 1-(2-chloroethyl)-5-(methoxycarbonyl)-1,2,3,4,5,7-hexahydrobenzo[g][1,3,6]thiadiazonin-9-ylboronic acid formation after 10 days in presence of GSH by IT-TOF mass analysis
[18] = Chemical stability of the compound in 100 mM pH 6 PBS buffer assessed as compound remaining at 10 mM at room temperature after 2 days; type: physicochemical; conditions: read-out: Stability; summary of the method: as §2
HT-29 = assay: Growth inhibition of human HT-29 cells after 48 hrs by SRB assay; type: functional; conditions: HT-29, 48 h; summary of the method: as §3
[19] = Cytotoxicity against human CLL cells assessed as reduction in cell viability after 24 hrs; type: functional, cell-based; summary of the method: as §5
[20] = Solubility of the compound in PBS buffer at 10 mM at pH 7.4 by UV-based analysis; type: physicochemical
Summary of the method: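 Compound (10 mM DMSO stock) was diluted into pH 7.4 buffer (ethanolamine/KH2PO4/potassium acetate/KCl) to a final 5% DMSO. After sonication and 18 h agitation the mixture was filtered and scanned by UV at 230-800 nm. Solubility was calculated from calibration plots made in 20% acetonitrile buffer, in quadruplicate, with solubility standards on each plate.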

[21] = Chemical stability of the compound in 50% DMSO/PBS buffer assessed as compound remaining at pH 6 in presence of GSH after 24 hrs; type: physicochemical; conditions: 50% DMSO/PBS buffer with GSH, read-out: Stability
Summary of the method: (§6)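 Compound with GSH in DMSO-d6/PBS buffer 1:1, pH 6. Intact compound was followed by NMR over 24-48 h.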

[22] = Chemical stability of the compound in 50% DMSO/PBS buffer assessed as compound remaining at pH 6 in presence of GSH after 48 hrs; type: physicochemical; conditions: 50% DMSO/PBS buffer with GSH, read-out: Stability; summary of the method: as §6
RPMI-8226 = assay: Growth inhibition of human RPMI8226 cells after 48 hrs by SRB assay; type: functional; conditions: RPMI-8226, 48 h; summary of the method: as §3
[23] = Drug metabolism in DMSO-d6/PBS buffer assessed as 1-(2-hydroxyethyl)-5-(methoxycarbonyl)-1,2,3,4,5,7-hexahydrobenzo[g][1,3,6]thiadiazonin-9-ylboronic acid formation after 10 days in presence of GSH by IT-TOF mass analysis
CCRF-CEM = assay: Growth inhibition of human CCRF-CEM cells after 48 hrs by SRB assay; type: functional; summary of the method: as §3
MOLT-4 = assay: Growth inhibition of human MOLT4 cells after 48 hrs by SRB assay; type: functional; conditions: MOLT-4, 48 h; summary of the method: as §3
SR = assay: Growth inhibition of human SR cells after 48 hrs by SRB assay; type: functional; summary of the method: as §3
Malme-3M = assay: Growth inhibition of human MALME-3M cells after 48 hrs by SRB assay; type: functional; summary of the method: as §3
[24] = Toxicity in CD1 mouse xenografted with human MDA-MB-468 cells assessed as body weight change at 1.5 mg/kg/day, ip measured after 7 weeks; type: organism-based; conditions: in vivo, 1176 h; summary of the method: as §4
[25] = Chemical stability of the compound in 90% DMSO/PBS buffer assessed as compound remaining at pH 6 in presence of GSH; type: physicochemical
Summary of the method: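 Compound and GSH at a 1:2 ratio in DMSO-d6/PBS 9:1, pH 6.0, at room temperature. Compound-only and GSH-only samples served as controls. Intact compound was monitored by NMR.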

DNA [26] = assay: Induction of DNA cross-linking activity in human CLL-derived lymphocytes assessed as increase in gammaH2AX formation at 5 to 20 uM after 24 hrs by flow cytometry; type: functional, cell-based
Summary of the method: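 Primary CLL lymphocytes from 5 patients were treated at 5-20 µM for 24 h. γH2AX was quantified by flow cytometry.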

## COC(=O)C(CSCc1cc(B2OC(C)(C)C(C)(C)O2)ccc1N(CCCl)CCCl)NC(=O)OC(C)(C)C (stereo not given)
dsDNA [1]
  Activity: < 5%
[2]
  growth inhibition (GI): inactive

## O=C(O)CCCc1ccc(N(CCCl)CCCl)cc1 [CHLORAMBUCIL]
dsDNA [1]
  Activity: 5.7%
MDA-MB-468 [3]
  IC50: 34.4 µM

## COC(=O)C1CSCc2cc(B(O)O)ccc2N(CCO)CCN1 (stereo not given)
[4]
  Drug uptake: Active

## COC(=O)[C@H](N)CSCc1cc(B(O)O)ccc1N(CCCl)CCCl
[5]
  remaining at 96 h, 10000 µM: 85%
IGROV-1
  GI50: 3.32 µM
[6]
  remaining at 48 h, 10000 µM: 92%
MDA-MB-468 [7]
  Activity: 58 - 178%
MDA-MB-468 [8]
  GI50: 1.49 µM
[9]
  remaining at 96 h, 10000 µM: 85%
SNB-75
  GI50: 0.85 µM
dsDNA [10]
  Activity: < 65%
DNA [11]
  Activity: Active
[12]
  solubility: Insoluble
HOP-92
  GI50: 0.56 µM
dsDNA [1]
  Activity: 1.5 to 15%
SK-OV-3
  GI50: 1.46 µM
K562
  GI50: 3.25 µM
MCF7
  GI50: 0.72 µM
[13]
  Drug metabolism: Metabolite detected
Lymphocyte [14]
  Activity: Active
[15]
  Activity: Non-Toxic
Lymphocyte [16]
  Activity: Non-Toxic
[17]
  Drug metabolism: Metabolite detected
[18]
  remaining at 48 h, 10000 µM: 92%
HT-29
  GI50: 4.03 µM
[19]
  IC50: 0.003 to 0.778 µM
[20]
  solubility: 231 µM (≈ 94.5 µg/mL)
[21]
  remaining at 24 h: 90%
[22]
  remaining at 48 h: 70%
RPMI-8226
  GI50: 2.62 µM
[23]
  Drug metabolism: Metabolite detected
CCRF-CEM
  GI50: 0.54 µM
MDA-MB-468 [3]
  IC50: 3.4 µM
MOLT-4
  GI50: 0.6 µM
SR
  GI50: 0.28 µM
Malme-3M
  GI50: 2.39 µM
[24]
  Activity: Non-Toxic
[25]
  Stability: Stable

## CC1(C)OB(c2ccc(N(CCCl)CCCl)c([N+](=O)[O-])c2)OC1(C)C
dsDNA [10]
  Activity: < 9%
dsDNA [1]
  Activity: 1.5 to 15%
[20]
  solubility: 380 µM (≈ 148 µg/mL)
MDA-MB-468 [3]
  IC50: 92.8 µM
[2]
  growth inhibition (GI): inactive

## CC1(C)OB(c2ccc(CO)cc2)OC1(C)C
DNA [26]
  Activity: inactive

## N[C@@H](Cc1ccc(N(CCCl)CCCl)cc1)C(=O)O [MELPHALAN]
dsDNA [1]
  Activity: 4.9%
MDA-MB-468 [3]
  IC50: 48.7 µM

## Cc1cc(N(CCCl)CCCl)ccc1B1OC(C)(C)C(C)(C)O1
IGROV-1
  GI50: 16.1 µM
MDA-MB-468 [8]
  GI50: 7.88 µM
SNB-75
  GI50: 10.1 µM
dsDNA [10]
  Activity: < 65%
HOP-92
  GI50: 13.3 µM
dsDNA [1]
  Activity: 1.5 to 15%
SK-OV-3
  GI50: 4.62 µM
K562
  GI50: 5.48 µM
MCF7
  GI50: 3.86 µM
HT-29
  GI50: 14.7 µM
[20]
  solubility: 24 µM (≈ 8.59 µg/mL)
RPMI-8226
  GI50: 12 µM
CCRF-CEM
  GI50: 2.9 µM
MDA-MB-468 [3]
  IC50: 48.3 µM
MOLT-4
  GI50: 2.6 µM
SR
  GI50: 0.49 µM
Malme-3M
  GI50: 13.6 µM
